According to ChEMBL document CHEMBL1140055, “Mixed-lineage kinase 1 and mixed-lineage kinase 3 subtype-selective dihydronaphthyl[3,4-a]pyrrolo[3,4-c]carbazole-5-ones: optimization, mixed-lineage kinase 1 crystallography, and oral in vivo activity in 1-methyl-4-phenyltetrahydropyridine models” (J Med Chem, 2008):
The source made the active and inactive calls. No cut-off for these calls is given here.

Experiments:
[1] = molecular target: T1, Mitogen-activated protein kinase kinase kinase 9 (Homo sapiens, UniProt P80192); test: Inhibition of GST-fused human MLK1
Summary of the method: (§1)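 GST fusions of human MLK kinase domains from baculovirus (50 ng MLK1_KD, 150 ng MLK2_KD/LZ, 100 ng MLK3_KD), substrate 500 µg/mL myelin basic protein. Buffer 20 mM Hepes pH 7.2, 5 mM EGTA, 15 mM MgCl2, 1 mM DTT, 25 mM β-glycerophosphate, 0.1% BSA, 2% DMSO.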
Target sequence in this assay (P80192 whole entry, the tested form may be a part): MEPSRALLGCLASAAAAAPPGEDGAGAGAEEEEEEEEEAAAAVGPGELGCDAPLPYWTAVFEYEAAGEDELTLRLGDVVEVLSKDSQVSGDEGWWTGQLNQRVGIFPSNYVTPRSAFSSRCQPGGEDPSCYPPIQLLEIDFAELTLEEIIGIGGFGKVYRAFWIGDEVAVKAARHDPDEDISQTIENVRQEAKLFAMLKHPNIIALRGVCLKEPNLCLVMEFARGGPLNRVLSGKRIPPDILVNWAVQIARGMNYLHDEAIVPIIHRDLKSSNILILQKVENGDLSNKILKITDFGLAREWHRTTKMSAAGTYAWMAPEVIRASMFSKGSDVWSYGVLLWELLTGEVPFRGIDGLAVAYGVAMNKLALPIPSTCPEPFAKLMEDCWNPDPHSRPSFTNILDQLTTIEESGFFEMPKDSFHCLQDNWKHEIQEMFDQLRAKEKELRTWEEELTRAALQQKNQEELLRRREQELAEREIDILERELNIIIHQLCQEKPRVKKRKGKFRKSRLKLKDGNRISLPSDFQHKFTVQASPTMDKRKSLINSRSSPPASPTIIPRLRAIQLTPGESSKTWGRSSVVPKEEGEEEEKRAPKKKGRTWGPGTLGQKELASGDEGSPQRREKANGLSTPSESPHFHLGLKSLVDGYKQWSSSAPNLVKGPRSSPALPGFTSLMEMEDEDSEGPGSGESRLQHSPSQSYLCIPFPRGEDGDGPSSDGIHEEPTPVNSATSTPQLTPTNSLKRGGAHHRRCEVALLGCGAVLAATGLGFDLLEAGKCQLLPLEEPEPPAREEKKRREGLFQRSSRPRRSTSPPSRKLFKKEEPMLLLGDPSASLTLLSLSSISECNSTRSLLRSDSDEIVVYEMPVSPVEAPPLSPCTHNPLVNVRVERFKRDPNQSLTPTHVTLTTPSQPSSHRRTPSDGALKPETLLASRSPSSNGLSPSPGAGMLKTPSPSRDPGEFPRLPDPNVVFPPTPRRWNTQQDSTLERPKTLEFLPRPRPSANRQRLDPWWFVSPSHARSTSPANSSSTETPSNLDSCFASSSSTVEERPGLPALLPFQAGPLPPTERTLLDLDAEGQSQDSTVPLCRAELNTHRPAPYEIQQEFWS

[2] = molecular target: T1, Mitogen-activated protein kinase kinase kinase 9; test: Inhibition of GST-fused human MLK1 expressed in CHO cells assessed as MKK4 phosphorylation; assay type: cell-based
Summary of the method: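 CHO cells transfected with MLK1 plus dominant-negative MKK4 cDNA; phospho-MKK4 quantified by ELISA; IC50 derived.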
Target sequence in this assay (P80192 whole entry, the tested form may be a part): as above

[3] = molecular target: T2, Mitogen-activated protein kinase kinase kinase 11 (Homo sapiens, UniProt Q16584); test: Inhibition of GST-fused human MLK3; summary of the method: as §1
Target sequence in this assay (Q16584 whole entry, the tested form may be a part): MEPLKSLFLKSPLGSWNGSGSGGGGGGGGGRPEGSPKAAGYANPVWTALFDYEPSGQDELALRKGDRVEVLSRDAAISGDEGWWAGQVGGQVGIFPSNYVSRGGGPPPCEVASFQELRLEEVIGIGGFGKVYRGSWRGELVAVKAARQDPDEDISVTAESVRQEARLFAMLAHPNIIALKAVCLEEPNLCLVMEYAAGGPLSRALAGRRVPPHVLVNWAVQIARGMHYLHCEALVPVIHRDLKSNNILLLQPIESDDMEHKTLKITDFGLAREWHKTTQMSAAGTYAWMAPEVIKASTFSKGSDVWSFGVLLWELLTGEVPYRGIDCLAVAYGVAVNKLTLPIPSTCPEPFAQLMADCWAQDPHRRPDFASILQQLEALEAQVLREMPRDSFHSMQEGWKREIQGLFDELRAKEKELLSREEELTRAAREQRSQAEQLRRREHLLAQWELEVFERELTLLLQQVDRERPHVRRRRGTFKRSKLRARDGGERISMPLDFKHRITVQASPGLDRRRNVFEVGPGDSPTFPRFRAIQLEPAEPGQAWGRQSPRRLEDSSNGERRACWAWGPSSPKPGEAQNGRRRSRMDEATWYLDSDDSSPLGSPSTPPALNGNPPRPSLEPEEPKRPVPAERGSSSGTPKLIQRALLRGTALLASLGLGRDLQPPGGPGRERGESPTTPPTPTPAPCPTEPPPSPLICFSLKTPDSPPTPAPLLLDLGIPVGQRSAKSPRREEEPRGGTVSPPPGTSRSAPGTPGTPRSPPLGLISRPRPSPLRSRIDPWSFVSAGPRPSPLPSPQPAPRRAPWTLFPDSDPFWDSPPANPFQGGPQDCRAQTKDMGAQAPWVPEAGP

[4] = molecular target: T2, Mitogen-activated protein kinase kinase kinase 11; test: Inhibition of GST-fused human MLK3 at 1 uM
Summary of the method: (§2)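 Baculovirus-expressed GST fusions of human MLK1 or MLK3 kinase domain (50 ng MLK1, 100 ng MLK3), myelin basic protein substrate at 500 µg/mL.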
Target sequence in this assay (Q16584 whole entry, looked up, the tested form may be a part): as the sequence (Q16584 whole entry, the tested form may be a part) above

[5] = molecular target: T1, Mitogen-activated protein kinase kinase kinase 9; test: Inhibition of GST-fused human MLK1 at 1 uM; summary of the method: as §2
Target sequence in this assay (P80192 whole entry, looked up, the tested form may be a part): as the sequence (P80192 whole entry, the tested form may be a part) above

[6] = Volume of distribution in Sprague-Dawley rat at 2 mg/kg, iv; assay type: ADME, organism-based; design: dose 2 mg/kg, route intravenous; details: in vivo
Summary of the method: (§3)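 Rat PK: iv dose into lateral tail vein in 3% DMSO/30% solutol/67% PBS; oral gavage in 50% Tween 80/40% propylene carbonate/10% propylene glycol, rats fasted overnight before oral dosing. Serial tail-vein blood at seven times over 6 h into heparinized tubes. Plasma protein-precipitated with acetonitrile, analysed with internal standard by LC-MS/MS. Bioavailability from iv versus po AUCs.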

[7] = molecular target: Tyrosine-protein kinase Lck (Homo sapiens, UniProt P06239); test: Inhibition of human Lck expressed in baculovirus insect cell system
[8] = Oral bioavailability in Sprague-Dawley rat at 4 mg/kg; assay type: ADME, organism-based; details: in vivo; summary of the method: as §3
Mus musculus [9] = test: Inhibition of MPTP-induced increase in pMKK4 levels in mouse at 6.7 mg/kg, po administered 2 hrs before MPTP challenge followed by 40 mg/kg, sc 2 hrs after MPTP challenge; assay type: functional
Summary of the method: (§4)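 Mice dosed orally at 6.7 mg/kg 2 h before and 2 h after MPTP (40 mg/kg sc). Substantia nigra dissected 2 h after second dose; pMKK4 measured by immunoblot against treated and control groups. Plasma drug levels taken 2 h after dosing (4 h post-MPTP).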

[10] = molecular target: Tyrosine-protein kinase Fyn (Homo sapiens, UniProt P06241); test: Inhibition of human Fyn kinase expressed in baculovirus insect cell system
Chain of Tyrosine-protein kinase Fyn (P06241 whole entry): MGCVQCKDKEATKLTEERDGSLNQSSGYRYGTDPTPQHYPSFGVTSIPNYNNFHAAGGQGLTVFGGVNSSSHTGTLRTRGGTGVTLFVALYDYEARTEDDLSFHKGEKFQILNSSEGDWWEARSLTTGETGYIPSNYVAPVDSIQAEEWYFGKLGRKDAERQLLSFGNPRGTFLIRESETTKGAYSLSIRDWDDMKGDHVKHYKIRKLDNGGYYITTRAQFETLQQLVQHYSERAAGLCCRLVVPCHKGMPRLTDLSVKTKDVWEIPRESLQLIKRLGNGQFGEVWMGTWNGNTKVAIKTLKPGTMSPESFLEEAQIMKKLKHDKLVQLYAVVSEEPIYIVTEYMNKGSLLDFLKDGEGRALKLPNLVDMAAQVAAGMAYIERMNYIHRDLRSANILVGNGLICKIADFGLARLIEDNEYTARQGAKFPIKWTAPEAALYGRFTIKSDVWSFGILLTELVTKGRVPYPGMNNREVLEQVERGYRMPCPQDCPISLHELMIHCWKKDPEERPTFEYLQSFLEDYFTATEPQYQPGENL

[11] = molecular target: Mitogen-activated protein kinase 14 (Homo sapiens, UniProt Q16539); test: Inhibition of human P38alpha expressed in baculovirus insect cell system
[12] = Cmax in Sprague-Dawley rat at 4 mg/kg, po; assay type: ADME, organism-based; design: dose 4 mg/kg, route oral; details: in vivo
[13] = Clearance in Sprague-Dawley rat at 2 mg/kg, iv; assay type: ADME, organism-based; design: dose 2 mg/kg, route intravenous; details: in vivo; summary of the method: as §3
[14] = Inhibition of human IRK expressed in baculovirus insect cell system
[15] = molecular target: Fibroblast growth factor receptor 1 (Homo sapiens, UniProt P11362); test: Inhibition of human FGFR1 expressed in baculovirus insect cell system
[16] = molecular target: c-Jun N-terminal kinase, JNK (Homo sapiens, UniProt P45983+P53779+P45984); test: Inhibition of human JNK expressed in baculovirus insect cell system
Mus musculus [17] = test: Neuroprotective activity against MPTP-induced loss of striatal dopamine markers in mouse at 2 mg/kg, po administered once daily; assay type: functional, organism-based; design: dose 2 mg/kg
Summary of the method: (§5)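 Mouse MPTP neurotoxicity: low dose 20 mg/kg sc, assessing striatal DA terminals by GBR-12935 binding; high dose 40 mg/kg sc, assessing striatal DA markers and substantia nigra cell bodies by TH immunoreactivity. Test compounds given orally, q.d. or b.i.d.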

Protein kinase C (PKC) = test: Inhibition of human PKC expressed in baculovirus insect cell system
[18] = AUC in Sprague-Dawley rat at 2 mg/kg, iv; assay type: ADME, organism-based; design: dose 2 mg/kg, route intravenous; details: plasma
Summary of the method: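 Single intravenous dose into the lateral tail vein in 3% DMSO, 30% solutol and 67% phosphate-buffered saline. Serial heparinized blood samples were taken from the lateral tail vein at seven times over 6 h. Plasma was separated by centrifugation, deproteinized with acetonitrile and analysed for drug against an internal standard by LC-MS/MS.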

[19] = molecular target: Vascular endothelial growth factor receptor 3 (Homo sapiens, UniProt P35916); test: Inhibition of human VEGFR3 expressed in baculovirus insect cell system
[20] = Plasma concentration in mouse at 6.7 mg/kg, po administered 2 hrs before MPTP challenge followed by 40 mg/kg, sc 2 hrs after MPTP challenge; assay type: ADME, organism-based; details: other: po followed by sc; summary of the method: as §4
[21] = molecular target: Vascular endothelial growth factor receptor 2 (Homo sapiens, UniProt P35968); test: Inhibition of human VEGFR2 expressed in baculovirus insect cell system
Chain of Vascular endothelial growth factor receptor 2 (P35968 whole entry): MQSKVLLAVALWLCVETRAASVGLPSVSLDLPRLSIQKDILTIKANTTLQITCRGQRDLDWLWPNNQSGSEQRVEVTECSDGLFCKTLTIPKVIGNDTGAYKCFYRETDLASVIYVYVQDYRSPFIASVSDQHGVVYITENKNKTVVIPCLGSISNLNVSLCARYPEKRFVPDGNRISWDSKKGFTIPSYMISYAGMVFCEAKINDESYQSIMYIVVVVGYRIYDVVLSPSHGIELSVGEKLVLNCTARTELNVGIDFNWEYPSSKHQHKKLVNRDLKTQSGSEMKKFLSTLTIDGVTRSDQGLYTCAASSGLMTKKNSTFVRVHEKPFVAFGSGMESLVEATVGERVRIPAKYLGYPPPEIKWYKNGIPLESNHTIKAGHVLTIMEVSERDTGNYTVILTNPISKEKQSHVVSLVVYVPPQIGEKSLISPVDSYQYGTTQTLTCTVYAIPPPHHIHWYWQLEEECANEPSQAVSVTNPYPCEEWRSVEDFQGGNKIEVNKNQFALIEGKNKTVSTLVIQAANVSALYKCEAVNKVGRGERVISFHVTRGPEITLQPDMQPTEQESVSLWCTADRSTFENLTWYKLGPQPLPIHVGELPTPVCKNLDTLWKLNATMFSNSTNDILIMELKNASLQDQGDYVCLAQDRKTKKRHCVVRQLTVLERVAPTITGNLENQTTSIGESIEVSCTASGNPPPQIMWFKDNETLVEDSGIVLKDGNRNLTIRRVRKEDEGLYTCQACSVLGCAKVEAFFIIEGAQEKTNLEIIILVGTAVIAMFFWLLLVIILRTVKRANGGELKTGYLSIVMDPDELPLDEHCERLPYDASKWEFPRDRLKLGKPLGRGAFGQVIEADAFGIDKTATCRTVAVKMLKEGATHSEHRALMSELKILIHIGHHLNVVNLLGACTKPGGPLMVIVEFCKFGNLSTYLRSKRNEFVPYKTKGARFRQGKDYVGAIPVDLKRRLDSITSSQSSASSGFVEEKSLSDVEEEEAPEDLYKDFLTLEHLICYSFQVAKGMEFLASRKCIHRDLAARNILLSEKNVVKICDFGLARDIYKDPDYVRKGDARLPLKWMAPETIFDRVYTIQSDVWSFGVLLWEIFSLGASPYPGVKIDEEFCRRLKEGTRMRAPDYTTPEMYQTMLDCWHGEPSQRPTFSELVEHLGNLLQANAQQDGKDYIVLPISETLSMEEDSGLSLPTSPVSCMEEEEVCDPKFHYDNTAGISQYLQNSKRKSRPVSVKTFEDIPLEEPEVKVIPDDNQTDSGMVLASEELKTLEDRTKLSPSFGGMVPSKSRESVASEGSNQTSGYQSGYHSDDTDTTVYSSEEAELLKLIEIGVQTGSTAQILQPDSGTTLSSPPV

[22] = Half life in Sprague-Dawley rat at 4 mg/kg, po; assay type: ADME, organism-based; design: dose 4 mg/kg, route oral; details: in vivo
SH-SY5Y = test: Neuroprotective activity against human SH-SY5Y cells assessed as inhibition of MPP+-induced cell death; assay type: functional, cell-based
[23] = molecular target: T3, Dual specificity mitogen-activated protein kinase kinase 4 (Homo sapiens, UniProt P45985); test: Inhibition of human MKK4/7 expressed in baculovirus insect cell system
T3 sequence (P45985 whole entry): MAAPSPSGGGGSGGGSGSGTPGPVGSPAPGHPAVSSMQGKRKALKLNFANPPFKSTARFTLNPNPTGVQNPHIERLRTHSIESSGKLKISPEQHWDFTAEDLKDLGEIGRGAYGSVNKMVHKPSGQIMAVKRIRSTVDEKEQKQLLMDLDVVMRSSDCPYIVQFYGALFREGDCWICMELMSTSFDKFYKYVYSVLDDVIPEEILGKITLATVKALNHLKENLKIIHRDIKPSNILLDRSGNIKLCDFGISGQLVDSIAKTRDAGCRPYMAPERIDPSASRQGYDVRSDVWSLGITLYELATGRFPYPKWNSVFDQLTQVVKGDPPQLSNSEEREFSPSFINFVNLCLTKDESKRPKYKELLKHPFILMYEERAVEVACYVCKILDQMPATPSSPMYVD

[24] = molecular target: Vascular endothelial growth factor receptor 1 (Homo sapiens, UniProt P17948); test: Inhibition of human VEGFR1 expressed in baculovirus insect cell system
[25] = AUC in Sprague-Dawley rat at 4 mg/kg, po; assay type: ADME, organism-based; design: dose 4 mg/kg, route oral; details: plasma
Summary of the method: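 Rats were fasted overnight, then dosed by oral gavage in 50% Tween 80, 40% propylene carbonate and 10% propylene glycol. Serial heparinized blood samples were taken from the lateral tail vein at seven times over 6 h. Plasma was deproteinized with acetonitrile and analysed for drug against an internal standard by LC-MS/MS.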

Cyclin-dependent kinase = test: Inhibition of human CDK expressed in baculovirus insect cell system
[26] = Metabolic stability in rat liver S9 fraction after 2 hrs in presence of NADPH; assay type: ADME, subcellular; details: read-out: Stability
Summary of the method: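 Incubated 2 h in rat liver S9 preparation with NADPH; percent parent remaining reported.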

[27] = molecular target: Platelet-derived growth factor receptor beta (Homo sapiens, UniProt P09619); test: Inhibition of human PDGFRbeta expressed in baculovirus insect cell system
[28] = Half life in Sprague-Dawley rat at 2 mg/kg, iv; assay type: ADME, organism-based; design: dose 2 mg/kg, route intravenous; details: in vivo; summary of the method: as §3
[29] = molecular target: Mitogen-activated protein kinase kinase kinase 10 (Homo sapiens, UniProt Q02779); test: Inhibition of human MLK2 expressed in baculovirus insect cell system
Summary of the method: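 GST fusions of human MLK kinase domains from baculovirus (50 ng MLK1_KD, 150 ng MLK2_KD/LZ, 100 ng MLK3_KD), substrate 500 µg/mL myelin basic protein. Buffer 20 mM Hepes pH 7.2, 5 mM EGTA, 15 mM MgCl2, 1 mM DTT, 25 mM β-glycerophosphate, 0.1% BSA, 2% DMSO. […] 15 min at 37 °C, TCA precipitation, scintillation counting. IC50 by variable-slope sigmoidal fit, average of duplicates within 20%.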

[30] = molecular target: Serine/threonine-protein kinase Chk1/2 (Homo sapiens, UniProt O96017+O14757); test: Inhibition of human CHK1/2 expressed in baculovirus insect cell system
Mus musculus [31] = test: Neuroprotective activity against MPTP-induced loss of substantia nigra dopamine cell bodies in mouse at 2 mg/kg, po administered once daily; assay type: functional, organism-based; design: dose 2 mg/kg; summary of the method: as §5
[32] = molecular target: High affinity nerve growth factor receptor (Homo sapiens, UniProt P04629); test: Inhibition of human TrkA expressed in baculovirus insect cell system
Chain of High affinity nerve growth factor receptor (P04629 whole entry): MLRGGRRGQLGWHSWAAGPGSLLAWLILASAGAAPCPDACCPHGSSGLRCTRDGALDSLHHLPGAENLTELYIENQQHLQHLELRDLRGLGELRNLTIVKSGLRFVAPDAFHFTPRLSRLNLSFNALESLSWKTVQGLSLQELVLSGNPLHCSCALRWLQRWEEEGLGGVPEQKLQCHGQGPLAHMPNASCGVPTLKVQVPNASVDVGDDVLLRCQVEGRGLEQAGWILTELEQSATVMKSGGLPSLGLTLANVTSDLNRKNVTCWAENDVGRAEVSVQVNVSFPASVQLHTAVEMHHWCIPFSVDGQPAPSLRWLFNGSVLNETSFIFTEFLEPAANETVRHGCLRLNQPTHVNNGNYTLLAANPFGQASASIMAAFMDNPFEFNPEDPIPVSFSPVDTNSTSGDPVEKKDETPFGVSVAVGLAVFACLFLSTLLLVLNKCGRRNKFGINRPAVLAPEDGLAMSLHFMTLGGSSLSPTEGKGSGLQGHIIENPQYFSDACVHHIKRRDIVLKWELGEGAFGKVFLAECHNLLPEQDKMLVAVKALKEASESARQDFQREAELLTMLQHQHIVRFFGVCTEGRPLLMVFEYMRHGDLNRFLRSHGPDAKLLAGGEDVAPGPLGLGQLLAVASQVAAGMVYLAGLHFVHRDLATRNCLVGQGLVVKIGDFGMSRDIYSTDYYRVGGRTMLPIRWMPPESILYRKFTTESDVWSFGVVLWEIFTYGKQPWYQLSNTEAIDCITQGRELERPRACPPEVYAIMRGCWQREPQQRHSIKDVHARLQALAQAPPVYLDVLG

## CC(C)Oc1ccc2c(c1)CCc1c-2c2c(c3c1[nH]c1ccccc13)CNC2=O
[1]
  IC50: 66 nM
[2]
  IC50: 196 nM
[3]
  IC50: 159 nM

## O=C1NCc2c1c1c(c3[nH]c4ccccc4c23)CCc2cc(O)ccc2-1
[4]
  inhibition: 0%
[5]
  inhibition: 9%

## N#CCOc1ccc2c(c1)CCc1c-2c2c(c3c4ccccc4n(CCO)c13)CNC2=O
[4]
  inhibition: 8%
[5]
  inhibition: 30%

## O=C1NCc2c1c1c(c3c2c2ccccc2n3CCO)CCc2cc(OC3CCCC3)ccc2-1
[4]
  inhibition: 32%
[1]
  IC50: 49 nM
[2]
  IC50: 345 nM

## O=C1NCc2c1c1c(c3c2c2ccccc2n3CCO)CCc2cc(OC3CCCCC3)ccc2-1
[4]
  inhibition: 4%
[5]
  inhibition: 35%

## O=C1NCc2c1c1c(c3c2c2ccccc2n3CCO)CCc2cc(OCc3ccccn3)ccc2-1
[4]
  inhibition: 30%
[5]
  inhibition: 36%

## O=C1NCc2c1c1c(c3c2c2ccccc2n3CCO)CCc2cc(OCC3CC3)ccc2-1
[4]
  inhibition: 32%
[5]
  inhibition: 30%

## COc1ccc2c(c1)CCc1c-2c2c(c3c4ccccc4n(CCO)c13)CNC2=O
[6]
  Vd: 0.9 L/kg
[7]
  IC50: 6400 nM
[8]
  bioavailability: 57%
Mus musculus [9]
  inhibition (INH): 68%
[10]
  IC50: 3400 nM
[11]
  IC50: > 10000 nM
[12]
  Cmax: 572 ng/mL
[13]
  clearance: 19 mL/min/kg
[14]
  IC50: > 10000 nM
[15]
  IC50: > 10000 nM
[16]
  IC50: > 30000 nM
Mus musculus [17]
  Activity: Active
Protein kinase C (PKC)
  IC50: > 10000 nM
[18]
  AUC: 1730 ng·h/mL
[19]
  IC50: > 10000 nM
[1]
  IC50: 103 nM
[20]
  concentration at 2 h: 250 nM
[2]
  IC50: 127 nM
[21]
  IC50: 4720 nM
[22]
  half-life: 1.4 h
SH-SY5Y
  IC50: 32 nM
[3]
  IC50: 55 nM
[23]
  IC50: > 3000 nM
[24]
  IC50: > 10000 nM
[25]
  AUC: 1990 ng·h/mL
Cyclin-dependent kinase
  IC50: > 10000 nM
[26]
  remaining at 2 h: 44%
[27]
  IC50: > 10000 nM
[28]
  half-life: 0.6 h
[29]
  IC50: 1580 nM
[30]
  IC50: > 10000 nM
Mus musculus [31]
  Activity: Active
[32]
  IC50: 1270 nM

## O=C1NCc2c1c1c(c3c2c2ccccc2n3CCO)CCc2cc(OCCOCc3ccccc3)ccc2-1
[4]
  inhibition: 0%
[5]
  inhibition: 9%

## O=C1NCc2c1c1c(c3c2c2ccccc2n3CCO)CCc2cc(OCCO)ccc2-1
[4]
  inhibition: 46%

## O=C1NCc2c1c1c(c3c2c2ccccc2n3CCO)CCc2ccccc2-1
[3]
  IC50: 1000 nM
[5]
  inhibition: 14%

## COCCOc1ccc2c(c1)CCc1c-2c2c(c3c4ccccc4n(CCO)c13)CNC2=O
[4]
  inhibition: 40%
[5]
  inhibition: 52%

## COc1ccc2c(c1)CCc1c-2c2c(c3c1[nH]c1ccccc13)CNC2=O
[1]
  IC50: 188 nM
[3]
  IC50: 274 nM

## O=C1NCc2c1c1c(c3c2c2ccccc2n3CCO)CCc2cc(O)ccc2-1
[4]
  inhibition: 30%
[5]
  inhibition: 32%

## COc1ccc2c(c1)CCc1c-2c2c(c3c4ccccc4n(CCCO)c13)CNC2=O
[1]
  IC50: 101 nM
[3]
  IC50: 87 nM

## N#CCCCOc1ccc2c(c1)CCc1c-2c2c(c3c4ccccc4n(CCO)c13)CNC2=O
[4]
  inhibition: 46%
[5]
  inhibition: 58%
